Laboratory results published in ChEMBL document CHEMBL1149910, “2-(6-aryl-3(Z)-hexen-1,5-diynyl)anilines as a new class of potent antitubulin agents” (J Med Chem, 2008).

What was measured:
Type in all cases: functional
K562 [1] = assay: (§1) Cytotoxicity against human K562 cells
Method in brief: (§2)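 Tested in the NCI in vitro antitumor screening protocol across a tumor cell line panel. GI₅₀ is the concentration producing a 50% reduction in cell growth.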

HOP-62 = assay: Cytotoxicity against human HOP62 cells; method in brief: as §2
HOP-92 = assay: Cytotoxicity against human HOP92 cells; method in brief: as §2
NCI-H23 = assay: Cytotoxicity against human NCI-H23 cells; method in brief: as §2
NCI-H322M = assay: Cytotoxicity against human NCI-H322M cells; method in brief: as §2
[2] = Cytotoxicity against human […] cells; method in brief: as §2
COLO 205 = assay: Cytotoxicity against human COLO205 cells; method in brief: as §2
KM12 = assay: Cytotoxicity against human KM12 cells; method in brief: as §2
SF-268 = assay: Cytotoxicity against human SF268 cells; method in brief: as §2
SF-295 = assay: Cytotoxicity against human SF295 cells; method in brief: as §2
U-251 = assay: Cytotoxicity against human U251 cells; method in brief: as §2
M14 = assay: Cytotoxicity against human M14 cells; method in brief: as §2
OVCAR-5 = assay: Cytotoxicity against human OVCAR5 cells; method in brief: as §2
786-0 = assay: Cytotoxicity against human 786-0 cells; method in brief: as §2
RXF 393 = assay: Cytotoxicity against human RXF393 cells; method in brief: as §2
DU-145 = assay: Cytotoxicity against human DU145 cells; method in brief: as §2
MCF7 = assay: Cytotoxicity against human MCF7 cells; method in brief: as §2
NCI/ADR-RES = assay: Cytotoxicity against human NCI/ADR-RES cells; method in brief: as §2
BT-549 = assay: Cytotoxicity against human BT549 cells; method in brief: as §2
T47D = assay: Cytotoxicity against human T47D cells; method in brief: as §2
K562 [3] = assay: as §1; method in brief: as §2; remark: listed apart in the source
OVCAR-3 = assay: Cytotoxicity against human OVCAR-3 cells; method in brief: as §2
MDA-MB-231 [4] = assay: Cytotoxicity against human MDA-MB-231 cells; method in brief: as §2
K562 [5] = assay: Cell cycle arrest in human K562 cells assessed as accumulation at sub-G1 phase at 50 uM after 24 hrs by flow cytometry
Method in brief: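 K-562 human leukemia cells were grown in RPMI 1640 with 10% fetal calf serum, glutamine and penicillin/streptomycin at 37 °C in 5% CO₂. Cells were exposed to compound at 50 µM for 24 h, then pelleted and PBS-washed. They were fixed in ice-cold ethanol for 30 min, treated with 1 mg/mL RNase A at 37 °C for 30 min, and stained with propidium iodide and Triton X-100 for 30 min at room temperature in the dark. Per-phase and sub-G1 percentages came from flow cytometry gating.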

MDA-MB-231 [6] = assay: Cell cycle arrest in human MDA-MB-231 cells assessed as accumulation of 2N cells at 3.6 uM after 24 hrs by flow cytometry
MDA-MB-231 [7] = assay: Cell cycle arrest in human MDA-MB-231 cells assessed as accumulation of 2N cells at 18.0 uM after 24 hrs by flow cytometry
MDA-MB-231 [8] = assay: Cell cycle arrest in human MDA-MB-231 cells assessed as accumulation at sub-G1 phase at 27.0 uM after 24 hrs by flow cytometry
MDA-MB-231 [9] = assay: Cell cycle arrest in human MDA-MB-231 cells assessed as accumulation of 4N cells at 9.0 uM after 24 hrs by flow cytometry
MDA-MB-231 [10] = assay: Cell cycle arrest in human MDA-MB-231 cells assessed as accumulation of 4N cells at 18.0 uM after 24 hrs by flow cytometry
MDA-MB-231 [11] = assay: Cell cycle arrest in human MDA-MB-231 cells assessed as accumulation of >4N cells at 18.0 uM after 24 hrs by flow cytometry
MDA-MB-231 [12] = assay: Cell cycle arrest in human MDA-MB-231 cells assessed as accumulation of >4N cells at 27.0 uM after 24 hrs by flow cytometry
MDA-MB-231 [13] = assay: Cell cycle arrest in human MDA-MB-231 cells assessed as accumulation of 2N cells at 9.0 uM after 72 hrs by flow cytometry
MDA-MB-231 [14] = assay: Cell cycle arrest in human MDA-MB-231 cells assessed as accumulation of 2N cells at 3.6 uM after 72 hrs by flow cytometry
MDA-MB-231 [15] = assay: Cell cycle arrest in human MDA-MB-231 cells assessed as accumulation of 2N cells at 18.0 uM after 72 hrs by flow cytometry
MDA-MB-231 [16] = assay: Cell cycle arrest in human MDA-MB-231 cells assessed as accumulation of 2N cells at 27.0 uM after 72 hrs by flow cytometry
MDA-MB-231 [17] = assay: Cell cycle arrest in human MDA-MB-231 cells assessed as accumulation of 2N cells at 36.0 uM after 72 hrs by flow cytometry
MDA-MB-231 [18] = assay: Cell cycle arrest in human MDA-MB-231 cells assessed as accumulation at sub-G1 phase at 9.0 uM after 72 hrs by flow cytometry
MDA-MB-231 [19] = assay: Cell cycle arrest in human MDA-MB-231 cells assessed as accumulation of 4N cells at 27.0 uM after 72 hrs by flow cytometry
MDA-MB-231 [20] = assay: Cell cycle arrest in human MDA-MB-231 cells assessed as accumulation of 4N cells at 36.0 uM after 72 hrs by flow cytometry
MDA-MB-231 [21] = assay: Cell cycle arrest in human MDA-MB-231 cells assessed as accumulation of >4N cells at 3.6 uM after 72 hrs by flow cytometry
MDA-MB-231 [22] = assay: Cell cycle arrest in human MDA-MB-231 cells assessed as accumulation of >4N cells at 18.0 uM after 72 hrs by flow cytometry
[23] = read-out: LC50 (the source's name)

Nc1ccccc1C#C/C=C\C#Cc1ccccc1C(F)(F)F
GI50 (K562 [1]): 1 µM
TGI (K562 [1]): 0.845 µM
CC50 (K562 [1]; [23]): 62.7 µM
GI50 (HOP-62): 0.77 µM
TGI (HOP-62): 26.1 µM
CC50 (HOP-62; [23]): 69.5 µM
GI50 (HOP-92): 20.4 µM
TGI (HOP-92): 48.6 µM
CC50 (HOP-92; [23]): > 100 µM
GI50 (NCI-H23): 0.273 µM
TGI (NCI-H23): 1.89 µM
CC50 (NCI-H23; [23]): 47.8 µM
GI50 (NCI-H322M): 12.1 µM
TGI (NCI-H322M): 27.9 µM
CC50 (NCI-H322M; [23]): 64.4 µM
GI50 [2]: 0.746 µM
TGI [2]: > 100 µM
CC50 [2, 23]: > 100 µM
GI50 (COLO 205): 1.17 µM
TGI (COLO 205): 13.8 µM
CC50 (COLO 205; [23]): > 100 µM
GI50 (KM12): 0.371 µM
TGI (KM12): 20.3 µM
CC50 (KM12; [23]): > 100 µM
GI50 (SF-268): 0.65 µM
TGI (SF-268): 19.7 µM
CC50 (SF-268; [23]): 64.3 µM
GI50 (SF-295): 0.396 µM
TGI (SF-295): 2.6 µM
CC50 (SF-295; [23]): 26.8 µM
GI50 (U-251): 0.666 µM
TGI (U-251): 17.5 µM
CC50 (U-251; [23]): 45.4 µM
GI50 (M14): 0.372 µM
TGI (M14): 13.2 µM
CC50 (M14; [23]): 49.4 µM
GI50 (OVCAR-5): 1.35 µM
TGI (OVCAR-5): 7.02 µM
CC50 (OVCAR-5; [23]): 37.5 µM
GI50 (786-0): 0.7 µM
TGI (786-0): 17.7 µM
CC50 (786-0; [23]): 67 µM
GI50 (RXF 393): 0.808 µM
TGI (RXF 393): 4.62 µM
CC50 (RXF 393; [23]): 30.5 µM
GI50 (DU-145): 3.08 µM
TGI (DU-145): 18.4 µM
CC50 (DU-145; [23]): 48.5 µM
GI50 (MCF7): 0.681 µM
TGI (MCF7): > 100 µM
CC50 (MCF7; [23]): > 100 µM
GI50 (NCI/ADR-RES): 0.249 µM
TGI (NCI/ADR-RES): 0.68 µM
CC50 (NCI/ADR-RES; [23]): 28.5 µM
GI50 (BT-549): 0.699 µM
TGI (BT-549): 17.3 µM
CC50 (BT-549; [23]): 43.4 µM
GI50 (T47D): 17 µM
TGI (T47D): 49.6 µM
CC50 (T47D; [23]): > 100 µM
GI50 (K562 [3]): 1 µM
GI50 (OVCAR-3): 0.631 µM
GI50 (MDA-MB-231 [4]): 0.398 µM
Activity (K562 [5]): 19.4%
Activity (MDA-MB-231 [6]): 9.5%
Activity (MDA-MB-231 [7]): 9.5%
Activity (MDA-MB-231 [8]): 24.7%
Activity (MDA-MB-231 [9]): 33.6%
Activity (MDA-MB-231 [10]): 31.9%
Activity (MDA-MB-231 [11]): 35.1%
Activity (MDA-MB-231 [12]): 35.3%
Activity (MDA-MB-231 [13]): 6.8%
Activity (MDA-MB-231 [14]): 23.3%
Activity (MDA-MB-231 [15]): 7.1%
Activity (MDA-MB-231 [16]): 6.8%
Activity (MDA-MB-231 [17]): 6.5%
Activity (MDA-MB-231 [18]): 53.9%
Activity (MDA-MB-231 [19]): 15%
Activity (MDA-MB-231 [20]): 14.5%
Activity (MDA-MB-231 [21]): 10.3%
Activity (MDA-MB-231 [22]): 13%
